In the library only some 2.1% were active in any assay of this set; here they are far more common.
Runt-CBFb FRET: inhibitors of RUNX1 Runt–CBFb binding, primary screen, biochemical, FRET, Cerulean-Runt, Venus-CBFb, uHTS. Cerulean-Runt/Venus-CBFb FRET ratio 530/480, 1 h. inhibition, % at 20 µM. hit rate 0.46% among 220,000;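 active means inhibition over about 50% at 20 µM in the single-dose screen, limit read from the data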;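 further: 0% = DMSO wells and 100% = excess unlabeled CBFb competitor control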
Target sequence (Q01196 whole entry, looked up): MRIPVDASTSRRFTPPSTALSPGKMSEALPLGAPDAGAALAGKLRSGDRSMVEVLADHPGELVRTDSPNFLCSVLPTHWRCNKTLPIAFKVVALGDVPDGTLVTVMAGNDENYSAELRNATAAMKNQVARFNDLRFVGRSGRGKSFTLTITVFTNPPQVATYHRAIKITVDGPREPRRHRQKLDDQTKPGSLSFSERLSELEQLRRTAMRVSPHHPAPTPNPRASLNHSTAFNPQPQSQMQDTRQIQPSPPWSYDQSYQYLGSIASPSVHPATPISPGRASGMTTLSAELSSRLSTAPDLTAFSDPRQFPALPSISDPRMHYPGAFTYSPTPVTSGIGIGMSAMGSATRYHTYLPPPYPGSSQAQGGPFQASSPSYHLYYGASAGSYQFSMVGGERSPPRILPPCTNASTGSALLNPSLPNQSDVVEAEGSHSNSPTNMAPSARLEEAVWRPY
Target sequence (Q13951 whole entry, looked up): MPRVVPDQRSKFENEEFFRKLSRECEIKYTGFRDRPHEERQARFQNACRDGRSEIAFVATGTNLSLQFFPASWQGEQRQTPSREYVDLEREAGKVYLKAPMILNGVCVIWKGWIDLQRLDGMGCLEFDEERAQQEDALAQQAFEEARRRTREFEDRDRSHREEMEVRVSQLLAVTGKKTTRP
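test system = Cerulean-tagged RUNX1 Runt domain (FRET donor) fusion protein | reagent = Venus-CBFb binding partner, 100 nM | incubation = protein complex preformed 1 h, compound exposure 1 h, room temperature, dark | detection = FRET fluorescence | read-out basis = loss of energy transfer signal | controls = 5 µM unlabeled CBFb as full-inhibition high control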
Hck-Nef inh: inhibitors of Nef-activated human Hck kinase, primary screen, biochemical, Z-Lyte FRET, 384-well, Hck-YEEI; AID 463187, 2010; hit rate 0.68% among 220,000; inhibition, % at 20 µM; Tyrosine-protein kinase HCK (Homo sapiens), P08631; Recombinant Hck-YEEI plus Nef, Z-Lyte FRET kinase assay;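 active means Hck-Nef kinase inhibition above about 50%, limit read from the data; inactive means inhibition below that limit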;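 further: 0% = DMSO with Hck plus Nef and 100% = Hck alone without Nef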
Runt-SMMHC FRET: inhibitors of RUNX1 Runt–CBFb-SMMHC binding, primary screen, biochemical, FRET, Cerulean-Runt, Venus-CBFb-SMMHC, uHTS. inhibition, % at 20 µM. Runt-related transcription factor 1 (Homo sapiens) + Core-binding factor subunit beta …. hit rate 0.74% among 220,000. Cerulean-Runt/Venus-CBFb-SMMHC FRET ratio 530/480, 1 h. AID 1434, 2008;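 active means mean inhibition across duplicate retests at 20 µM reaching about 50%, limit read from the data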;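 further: 0% = DMSO wells and 100% = wells with excess untagged CBFb-SMMHC; inhibitors lower the FRET ratio by blocking Runt binding to CBFb-SMMHC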
RanGTP-Imp inh: inhibitors of RanGTP-importin-beta interaction, primary screen, biochemical, FRET, CFP-Ran, YFP-importin-beta, homogeneous; Ran GTPase (GTP-bound) - importin-beta complex; cell-free CFP-Ran/YFP-importin-beta FRET ratio; inhibition, % (concentration not given with the values); hit rate 1.1% among 300,000;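 active means more than half of the replicate wells show a fall in the fluorescence ratio signal beyond about 16%, limit read from the data, passing the limit was not always enough; inconclusive means exactly half of the replicate wells pass the set limit; inactive means fewer than half of replicates pass the limit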;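 further: 0% = DMSO wells and 100% = Ran loaded with GDP instead of GTP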
Tb hexokinase: Trypanosoma brucei hexokinase 1 inhibitors, primary screen, biochemical, G6PDH-coupled NADH absorbance, MLSCN library; AID 1430, 2008; hit rate 0.11% among 220,000; inhibition, % at 10 µM; recombinant TbHK1, G6PDH-coupled NADH A340; hexokinase 1 [Trypanosoma brucei];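 active means inhibition of 50% or more in the single-dose primary screen; inactive means inhibition below 50%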
p97 ATPase inh: inhibitors of human p97 ATPase, primary screen, biochemical. inhibition, % at 8 µM. Transitional endoplasmic reticulum ATPase (Homo sapiens), P55072. AID 1481, 2009. hit rate 0.42% among 220,000. recombinant p97 ATPase, Kinase-Glo ATP luminescence, 3 h; in the data active means inhibition above about 15%;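 further: 0% = DMSO vehicle and 100% = wells lacking enzyme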
* hit, by the source's call; ? = inconclusive; / = no result shown.

SMILES	Runt-CBFb FRET	Hck-Nef inh	Runt-SMMHC FRET	RanGTP-Imp inh	Tb hexokinase	p97 ATPase inh
COc1cc(OC)c2c(O)c3c(c(-c4c5c(c(O)c6c(OC)cc(OC)cc46)CO[C@@H](C)[C@H]5O)c2c1)[C@H](O)[C@H](C)OC3	11.6	50.6*	3.6	?	30.9	-1.2
CCOC(=O)/C=C1\SCC(=O)N1CCOc1cccc(Br)c1	-2.8	-6.1	0.4	0.5	6.6	-3.8
COc1ccc2nc3cc(Cl)ccc3c(C#N)c2c1	15.9	7.6	28.6	51.3*	-7.6	3.0
O=C(N=C1N=C2C=CC=CN2Cc2ccccc21)c1ccc(S(=O)(=O)N2CCOCC2)cc1	-0.9	22.9	0.1	2.0	-1.0	2.5
COCCNC(=O)Nc1ccc2nc(-c3cccs3)c(-c3cccs3)nc2c1	14.7	1.9	80.9*	120.5*	1.7	2.1
N#Cc1c(NCCO)nc(NCc2ccccc2)c2c1CCN(Cc1ccccc1)C2	32.0	15.8	79.3*	136.9*	-11.2	1.0
Cn1c(C(=O)N2CCOCC2)cc2c(=O)n3ccccc3nc21	/	/	/	3.8	/	/
COCCCn1c(C(=O)NCCC2=CCCCC2)cc2c(=O)n3cccc(C)c3nc21	/	/	/	-2.1	/	/
O=C(CCC1N=C2c3ccccc3N=C(SCc3ccc(Cl)cc3)N2C1=O)NCc1ccco1 (stereo unspecified)	-3.1	0.9	-0.5	27.3*	-8.7	-0.9
COc1ccc2oc(=O)c(C(=O)OCc3ccccc3)cc2c1	/	/	/	18.5*	/	/
CCOCCCn1c(=N)c(C(=O)NCCN2CCOCC2)cc2c(=O)n3cccc(C)c3nc21	/	132.9*	/	/	-15.2	-2.4
CC(C)OC(=O)CC(=O)CSc1nc2c(c(-c3cccs3)c1C#N)CCC2	6.1	5.1	7.4	?	-1.0	4.3
Cc1ccc(-c2cnn(-c3cccc([N+](=O)[O-])c3)c2N)cc1	16.9	0.1	-8.2	?	-5.6	-0.5
CC(=O)N1c2ccccc2Nc2ccccc21	-1.2	8.4	3.1	-0.2	-1.6	-1.1
O=c1cc(N2CCc3ccccc32)[nH]c(=O)n1-c1ccccc1	1.8	0.5	4.1	8.3	5.3	3.6
CN1CCc2c(C#N)c(N3CCCCC3)nc(N3CCOCC3)c2C1	/	1.7	/	0.1	-25.8	3.3
CN(C)S(=O)(=O)c1cc(NC(=O)CN2CCc3ccccc32)ccc1Cl	-2.5	26.8	-11.5	-4.5	-4.2	6.8
Nc1cnc(CNc2ccccc2Cl)cn1	1.2	22.1	4.2	-4.6	-20.0	/
CC(=O)N1c2ccccc2C2(O)N=C(C)SC12 (stereo unspecified)	19.9	-0.7	51.8*	/	36.4	6.3
CCOC(=O)c1c2ccc(OCC(=O)N/N=C/c3ccc(Cl)cc3)cc2n2ccccc12	/	13.4	-61.7	41.2*	-1.7	1.6
CCOC(=O)c1c(C)[nH]c(C)c1S(=O)(=O)NCCN1CCN(c2ccccc2F)CC1	/	/	/	-1.5	/	/
COC(=O)c1c(C)[nH]c(C(=O)CN2CCOCC2)c1C	0.9	0.9	-1.3	6.4	-0.7	0.8
Cc1nc2c([nH]1)C1(CCN(Cc3ccccc3)CC1)C(C#N)=C(N)O2	17.1	0.8	90.4*	/	1.1	-3.4
CCN(CC)CCCNc1nc2cc(OC)c(OC)cc2c2nc(-c3cccnc3)nn12	0.2	-2.6	0.7	-4.0	-21.2	0.0
CCOC(=O)C1CCN(C(=O)Nc2ccc3nc(-c4ccco4)c(-c4ccco4)nc3c2)CC1	-44.4	27.8	-219.0	74.9*	0.0	0.9
SMILES	Runt-CBFb FRET	Hck-Nef inh	Runt-SMMHC FRET	RanGTP-Imp inh	Tb hexokinase	p97 ATPase inh
CCN(CC)CCN1C(=O)C(O)=C(C(=O)c2ccco2)C1c1ccccn1 (stereo unspecified)	8.8	-0.2	9.7	59.4*	-24.4	-2.3
COc1ccc2nc(Nc3sc4c(c3C(N)=O)CCCC4)sc2c1	45.2	5.5	67.3*	/	-9.7	0.2
COc1cccc2cc(-c3nnc(-c4ccccc4)o3)c(=O)oc12	/	26.7	/	?	-11.5	-1.5
COc1ccc2nc(N3CCC(O)CC3)c(C#N)cc2c1	41.9	0.1	75.1*	50.8*	-1.4	2.6
CC1(C)CC(O)(CNCc2ccc3c(c2)OCO3)CCO1 (stereo unspecified)	-3.7	0.5	-0.3	-1.3	4.0	4.6
CC1(C)OC(=O)C(=Cc2ccc(-c3ccc(S(N)(=O)=O)cc3)o2)C(=O)O1	8.1	58.0*	17.7	-2.2	-12.0	7.2
O=C(NNC(=S)Nc1ccccc1)C1CCCCC1	1.4	-1.0	-0.5	178.1*	1.3	-1.4
CC(O)CNc1cnccn1 (stereo unspecified)	1.1	18.9	-0.3	?	-9.5	3.6
N#Cc1c(NC(=O)CSc2ncnc3sccc23)oc(-c2ccco2)c1-c1ccco1	11.0	19.3	-38.5	-4.8	-2.6	14.7*
CCCN1CCN(C(=O)c2oc3c(Cl)cccc3c2C)CC1	/	/	/	-0.5	/	/
O=C1C=CC(=O)N1c1ccc(Sc2ccc([N+](=O)[O-])cc2)cc1	25.8	50.1*	41.3	-5.1	-5.8	8.3
Cc1ccc(NC(=O)c2ccc(NC(=O)c3ccccc3)cc2)cc1C	/	/	/	-2.3	/	/
N#Cc1ccc(Oc2cnccn2)cc1	/	/	/	26.7*	/	/
CCOC(=O)c1cc(=O)n2nc(-c3ccccc3F)nc2s1	8.1	10.0	8.9	-1.2	10.5	15.9*
Nc1c(/C=C2\C=Nc3ccccc32)c(=O)nc2sc(CC(=O)N3CCOCC3)nn12	/	/	/	20.3*	/	/
CC1CCC(N2CCN(c3ncccn3)CC2)C1 (stereo unspecified)	-0.1	1.5	-3.1	3.8	-6.3	-2.4
Cc1cccc(CN2CCSc3sccc3C2=O)c1	-2.8	1.9	0.0	-0.9	-13.2	1.9
CC1(C)CC(=O)C=C(Nc2ccc(F)cc2F)C1	-2.3	5.1	2.3	35.2*	4.9	-1.8
COc1cccc(OC)c1C(=O)N1CCN(c2c(Cc3ccccc3)c(C)nc3ncnn23)CC1	0.4	-7.6	1.8	0.5	-3.1	-2.1
COc1cccc(OCc2cc(C(=O)N(C)C3CC(C)(C)NC(C)(C)C3)no2)c1	/	/	/	1.9	/	/
CN1c2ccc(Cl)cc2C(=O)NC1C1CC=CCC1 (stereo unspecified)	41.8	-4.4	94.8*	29.6*	6.5	-1.6
CCCCCNC(=O)C(C#N)c1nc2ccccc2nc1N1CCCC1 (stereo unspecified)	20.6	0.3	-49.5	20.0*	2.8	-2.1
CCC1Oc2ccccc2N(CC(=O)NCCc2ccc(OC)c(OC)c2)C1=O (stereo unspecified)	-1.3	9.1	-0.8	3.2	1.1	3.2
CCn1ncc(CN2CCC(Oc3cc(C(=O)NC4CC4)ccc3OC)CC2)c1C	/	/	/	0.0	/	/
